Assays:
[1] = test system: Hepatitis C virus; assay: Inhibition of HCV genotype 1b recombinant NS5B Cdelta21 polymerase assessed as inhibition of radioactive UMP incorporation into nascent RNA using […] template-primer after 1hr by liquid scintillation counting analysis; set-up: species or system Hepatitis C virus subtype 1b
Summary of the method: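 Recombinant HCV NS5BCΔ21 (genotype 1b), homopolymeric poly rA/U12 template-primer. Read-out is radioactive UMP incorporated into nascent RNA. Dose-response at 8-10 compound concentrations, in duplicate, two independent experiments. IC50 interpolated from nonlinear regression fits; mean ± SD.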

[2] = Cytotoxicity against human hepatoma cells; type: cell-based
[3] = test system: Hepatitis C virus; assay: Antiviral activity against hepatitis C virus infected in human hepatoma cells assessed as inhibition of HCV replication at 100 uM; type: functional, Hepacivirus hominis
[4] = test system: Hepacivirus hominis; assay: Selectivity ratio of IC50 for HCV NS5B polymerase M423T mutant to IC50 for wild type HCV NS5B polymerase
Summary of the method: (§1)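 Recombinant HCV NS5BCΔ21 (genotype 1b), wild type and the P495L, M423T and M414T mutants, each assayed for incorporation of radioactive UMP into nascent RNA on homopolymeric poly rA/U12 template-primer. IC50s came from nonlinear regression of dose-response curves (8-10 compound concentrations, duplicate, at least two independent experiments, mean ± SD). The ratio is mutant IC50 over wild-type IC50.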

[5] = molecular target: RNA-directed RNA polymerase (Hepacivirus hominis, UniProt O39930, M423T); assay: Inhibition of HCV NS5B polymerase M423T mutant assessed as inhibition of radioactive UMP incorporation into nascent RNA using […] template-primer after 1hr by liquid scintillation counting analysis
Summary of the method: (§2)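 Mutant counterscreen with recombinant NS5BCΔ21 mutants: P495L (probe for TP-I site), M423T (TP-II), M414T (PP-I). Radioactive UMP incorporation into nascent RNA on poly rA/U12 template-primer, run as for wild-type. IC50 from dose-response curves by nonlinear regression; mean ± SD of at least two independent experiments in duplicate.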

[6] = molecular target: RNA-directed RNA polymerase (Hepacivirus hominis, UniProt O39930, P495L); assay: Inhibition of HCV NS5B polymerase P495L mutant assessed as inhibition of radioactive UMP incorporation into nascent RNA using […] template-primer after 1hr by liquid scintillation counting analysis; summary of the method: as §2
[7] = test system: Hepacivirus hominis; assay: Selectivity ratio of IC50 for HCV NS5B polymerase P495L mutant to IC50 for wild type HCV NS5B polymerase; summary of the method: as §1
[8] = test system: Hepacivirus hominis; assay: Selectivity ratio of IC50 for HCV NS5B polymerase M414T mutant to IC50 for wild type HCV NS5B polymerase; summary of the method: as §1
[9] = molecular target: RNA-directed RNA polymerase (Hepacivirus hominis, UniProt O39930, M414T); assay: Inhibition of HCV NS5B polymerase M414T mutant assessed as inhibition of radioactive UMP incorporation into nascent RNA using […] template-primer after 1hr by liquid scintillation counting analysis; summary of the method: as §2
RNA-directed RNA polymerase (Hepacivirus hominis, UniProt O39930, M414T), sequence (O39930 entry or part of it M414T): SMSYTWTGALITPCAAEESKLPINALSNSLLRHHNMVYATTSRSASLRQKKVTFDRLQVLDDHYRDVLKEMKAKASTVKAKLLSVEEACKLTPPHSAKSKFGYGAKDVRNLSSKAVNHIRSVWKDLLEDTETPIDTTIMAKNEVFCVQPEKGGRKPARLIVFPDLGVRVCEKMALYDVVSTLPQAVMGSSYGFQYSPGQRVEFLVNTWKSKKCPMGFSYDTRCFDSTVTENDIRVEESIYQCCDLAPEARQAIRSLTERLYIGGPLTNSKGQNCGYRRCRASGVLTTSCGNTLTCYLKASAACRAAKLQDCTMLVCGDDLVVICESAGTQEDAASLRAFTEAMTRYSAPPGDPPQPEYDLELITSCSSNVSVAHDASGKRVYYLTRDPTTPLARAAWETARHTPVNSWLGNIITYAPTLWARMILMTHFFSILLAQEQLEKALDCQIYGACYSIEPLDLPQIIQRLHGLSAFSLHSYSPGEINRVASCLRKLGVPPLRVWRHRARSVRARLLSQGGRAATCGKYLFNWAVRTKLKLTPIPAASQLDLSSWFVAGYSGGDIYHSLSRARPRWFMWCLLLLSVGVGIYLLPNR

RNA-directed RNA polymerase (Hepacivirus hominis, UniProt O39930, P495L), sequence (O39930 entry or part of it P495L): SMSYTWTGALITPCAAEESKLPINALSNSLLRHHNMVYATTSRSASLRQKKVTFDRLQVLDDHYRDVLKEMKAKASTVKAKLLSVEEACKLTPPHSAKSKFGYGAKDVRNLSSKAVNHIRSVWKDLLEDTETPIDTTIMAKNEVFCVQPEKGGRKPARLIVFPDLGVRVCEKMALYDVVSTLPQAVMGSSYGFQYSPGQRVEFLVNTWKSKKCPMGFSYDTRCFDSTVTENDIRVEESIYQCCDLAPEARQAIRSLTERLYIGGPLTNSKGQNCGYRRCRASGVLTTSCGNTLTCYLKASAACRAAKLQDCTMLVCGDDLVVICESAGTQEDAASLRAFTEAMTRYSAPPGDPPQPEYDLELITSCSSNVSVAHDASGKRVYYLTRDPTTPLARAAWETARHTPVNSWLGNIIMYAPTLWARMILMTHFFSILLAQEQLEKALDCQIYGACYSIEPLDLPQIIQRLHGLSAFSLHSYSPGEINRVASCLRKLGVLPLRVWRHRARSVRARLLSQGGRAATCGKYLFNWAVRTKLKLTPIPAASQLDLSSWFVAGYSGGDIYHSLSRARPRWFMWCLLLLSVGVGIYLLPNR
RNA-directed RNA polymerase (Hepacivirus hominis, UniProt O39930, M423T), sequence (O39930 entry or part of it M423T): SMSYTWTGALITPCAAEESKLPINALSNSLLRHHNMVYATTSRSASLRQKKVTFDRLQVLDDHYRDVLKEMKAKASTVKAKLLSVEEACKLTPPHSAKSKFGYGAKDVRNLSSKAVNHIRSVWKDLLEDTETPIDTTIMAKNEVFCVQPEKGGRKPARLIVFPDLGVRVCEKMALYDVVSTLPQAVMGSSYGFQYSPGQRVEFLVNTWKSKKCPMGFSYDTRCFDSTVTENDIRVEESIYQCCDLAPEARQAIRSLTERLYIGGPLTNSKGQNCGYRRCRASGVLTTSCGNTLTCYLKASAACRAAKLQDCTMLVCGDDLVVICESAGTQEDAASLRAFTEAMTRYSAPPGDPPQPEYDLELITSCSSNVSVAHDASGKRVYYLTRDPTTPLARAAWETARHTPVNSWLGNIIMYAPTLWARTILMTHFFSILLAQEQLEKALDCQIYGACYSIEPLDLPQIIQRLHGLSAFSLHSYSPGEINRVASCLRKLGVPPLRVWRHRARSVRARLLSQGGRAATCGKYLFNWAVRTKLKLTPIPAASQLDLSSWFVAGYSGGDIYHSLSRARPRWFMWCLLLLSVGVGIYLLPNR

O=C(O)[C@H](Cc1ccccc1)N1C(=O)/C(=C/c2ccc(Cl)cc2)SC1=S
IC50 [1]: 22.3 µM

O=C(O)[C@H](Cc1ccccc1)N1C(=O)/C(=C/c2cccc(Cc3ccccc3)c2)SC1=S
Activity [2]: Non-toxic
inhibition at 100 µM [3]: 30%
IC50 [1]: 4.8 µM

O=C(O)[C@H](Cc1ccccc1)N1C(=O)/C(=C/c2cccc(OC/C=C\c3ccccc3)c2)SC1=S
IC50 [1]: 6.4 µM

O=C(O)[C@H](Cc1ccccc1)N1C(=O)/C(=C/c2ccc(Cl)c(Cl)c2)SC1=S
IC50 [1]: 19.4 µM

O=C(O)[C@H](Cc1ccccc1)N1C(=O)/C(=C/c2ccccc2Oc2ccccc2)SC1=S
IC50 [1]: 13.3 µM

O=C(O)[C@H](Cc1ccccc1)N1C(=O)/C(=C/c2ccc(Oc3ccccc3)cc2)SC1=S
IC50 [1]: 50.7 µM

N#Cc1cccc(/C=C2\SC(=S)N([C@@H](Cc3ccccc3)C(=O)O)C2=O)c1
IC50 [1]: 30.7 µM

O=C(O)[C@@H](Cc1ccccc1)N1C(=O)/C(=C/c2cccc(Oc3ccccc3)c2)SC1=S
IC50 [1]: 19.3 µM

O=C(O)[C@@H](Cc1ccccc1)N1C(=O)/C(=C/c2cccc(Oc3cccc(Cl)c3)c2)SC1=S
IC50 [1]: 4.1 µM

O=C(c1ccccc1)c1cccc(/C=C2\SC(=S)N([C@@H](Cc3ccccc3)C(=O)O)C2=O)c1
IC50 [1]: 11.1 µM

O=C(O)[C@H](Cc1ccccc1)N1C(=O)/C(=C/c2cc(F)cc(F)c2)SC1=S
IC50 [1]: 26 µM

O=C(O)[C@H](Cc1ccccc1)N1C(=O)/C(=C/c2cccc(OCc3ccccc3)c2)SC1=S
IC50 [1]: 21.8 µM

O=C(O)[C@@H](Cc1ccccc1)N1C(=O)/C(=C/c2cccc(Oc3ccc(Cl)c(Cl)c3)c2)SC1=S
IC50 [1]: 5.4 µM

O=C(O)[C@H](Cc1ccccc1)N1C(=O)/C(=C/c2cccc(Cl)c2)SC1=S
IC50 [1]: 26.6 µM

O=C(O)[C@H](Cc1ccccc1)N1C(=O)/C(=C/c2ccc(F)cc2)SC1=S
IC50 [1]: 27.7 µM

O=C(O)[C@H](Cc1ccccc1)N1C(=O)/C(=C/c2cccc(Oc3ccc(F)cc3)c2)SC1=S
IC50 [1]: 12.5 µM

O=C(O)[C@H](Cc1ccccc1)N1C(=O)/C(=C/c2cccc(Oc3ccccc3)c2)SC1=S
IC50 [1]: 6.7 µM

O=C(O)[C@@H](Cc1ccccc1)N1C(=O)/C(=C/c2cccc(Oc3ccc(Cl)cc3)c2)SC1=S
IC50 [1]: 5.1 µM

O=C(O)[C@H](Cc1ccccc1)N1C(=O)/C(=C/c2ccc(Br)cc2)SC1=S
IC50 [1]: 11.7 µM

O=C(O)[C@H](Cc1ccccc1)N1C(=O)/C(=C/c2cccc(Br)c2)SC1=S
IC50 [1]: 7.4 µM

O=C(O)[C@H](Cc1ccccc1)N1C(=O)/C(=C/c2cccc(Oc3ccc(Cl)cc3)c2)SC1=S
Ratio IC50 [4]: < 1.5
IC50 [5]: 4.2 µM
IC50 [6]: 3.6 µM
Ratio IC50 [7]: < 1.5
IC50 [1]: 3.4 µM
Ratio IC50 [8]: 16
IC50 [9]: 55.7 µM

O=C(O)[C@H](Cc1ccccc1)N1C(=O)/C(=C/c2cccc(Oc3cccc(F)c3)c2)SC1=S
IC50 [1]: 8.2 µM

O=C(O)[C@H](Cc1ccccc1)N1C(=O)/C(=C/c2cccc(Oc3ccc(Cl)c(Cl)c3)c2)SC1=S
Ratio IC50 [4]: < 1.5
IC50 [5]: 3 µM
IC50 [6]: 2.8 µM
Ratio IC50 [7]: < 1.5
IC50 [1]: 2.6 µM
Ratio IC50 [8]: 16
IC50 [9]: 47.8 µM

O=C(O)[C@H](Cc1ccccc1)N1C(=O)/C(=C/c2cccc(-c3ccccc3)c2)SC1=S
IC50 [1]: 16.6 µM

O=C(O)[C@H](Cc1ccccc1)N1C(=O)/C(=C/c2ccc(F)c(F)c2)SC1=S
IC50 [1]: 16.3 µM

O=C(O)[C@@H](Cc1ccccc1)N1C(=O)/C(=C/c2cccc(Oc3ccc(F)cc3)c2)SC1=S
IC50 [1]: 10.3 µM

COc1ccc(Oc2cccc(/C=C3\SC(=S)N([C@@H](Cc4ccccc4)C(=O)O)C3=O)c2)cc1
IC50 [1]: 8.3 µM

O=C(O)[C@H](Cc1ccccc1)N1C(=O)/C(=C/c2cccc(Oc3cccc(Cl)c3)c2)SC1=S
IC50 [1]: 4.1 µM

— ChEMBL document CHEMBL2384953, “Design and synthesis of L- and D-phenylalanine derived rhodanines with novel C5-arylidenes as inhibitors of HCV NS5B polymerase” (Bioorg Med Chem, 2013)
